What was measured:
[1] = target: T1, Bromodomain-containing protein 4 (Homo sapiens, UniProt O60885); experiment: Binding affinity to human N-terminal His6-tagged BRD4 BD1-BD2 (K57 to K550 residues) after 1 hr using alexa-647 conjugated probe by TR-FRET assay
[2] = target: T1, Bromodomain-containing protein 4; experiment: Inhibition of BRD4 in human H1299 cells assessed as decrease in HPV LCR-E2-EP400-mediated transcriptional repression after 24 hrs by Bright-Glo luciferase reporter gene assay; type: cell-based
[3] = system: MX1; experiment: Antiproliferative activity against human MX1 cells after 72 hrs by Cell Titer Glo assay; type: functional, cell-based; details: MX1, 72 h
[4] = system: Liver; experiment: Unbound intrinsic clearance in rat liver microsomes at 10 uM preincubated for 5 mins followed by NADPH addition measured after 60 mins by HPLC-UV-MS analysis; type: ADME, microsome; details: 1 h
[5] = Permeability in MDCK cells; type: ADME, cell-based, Canis lupus familiaris; details: dog, read-out: permeability
[6] = system: Liver; experiment: Unbound intrinsic clearance in human liver microsomes at 10 uM preincubated for 5 mins followed by NADPH addition measured after 60 mins by HPLC-UV-MS analysis; type: ADME, microsome; details: 1 h
[7] = system: Liver; experiment: Unbound intrinsic clearance in mouse liver microsomes; type: ADME, microsome
How it was run: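 Liver microsome stability is expressed as unbound intrinsic clearance, Cl_int,u, in L/hr/kg. Dextromethorphan served as the in-house low-clearance reference control and verapamil as the high-clearance reference control.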

Compound	Ki [1] [nM]	EC50 [2] [nM]	EC50 [3] [nM]	CL free [4] [mL/min/kg]	Papp [5] [×10⁻⁶ cm/s]	CL free [6] [mL/min/kg]	CL free [7] [mL/min/kg]
Cn1cc(-c2ccccc2Oc2ccccc2)ccc1=O	890	4100	4800				
Cn1cc(-c2cc(NS(C)(=O)=O)ccc2OC2CCCCC2)c2cc[nH]c2c1=O	3.7	18	14	1600	23	450	3670
CC(=O)Nc1ccc(Oc2ccccc2)c(-c2cn(C)c(=O)c3[nH]ccc23)c1	9.8	26	46	767	28	113	3500
Cn1cc(-c2ccccc2Oc2ccccc2)c2cc[nH]c2c1=O	48	480	550	40000	31	1670	93300
CCS(=O)(=O)Nc1ccc(Oc2ccc(Cl)cc2)c(-c2cn(C)c(=O)c3[nH]ccc23)c1	3.4	17	22	200	21	< 96.7	900
Cn1cc(-c2cc(NS(C)(=O)=O)ccc2OC2CCOCC2)c2cc[nH]c2c1=O	68	90	72	233	1.7	< 30	< 90
CCNC(=O)c1ccc(Oc2ccccc2)c(-c2cn(C)c(=O)c3[nH]ccc23)c1	32	70	130	4000	30	68.3	717
Cn1cc(-c2cc(NS(C)(=O)=O)ccc2Oc2ccc(F)cc2Cl)c2cc[nH]c2c1=O	3.1	35	27	317	11	233	850
CCS(=O)(=O)Nc1ccc(Oc2ccccc2)c(-c2cn(C)c(=O)c3[nH]ccc23)c1	1.5	8.1	14	3330	22	< 45	917
Cn1cc(-c2cc(C(N)=O)ccc2Oc2ccccc2)c2cc[nH]c2c1=O	14	71	120	550	14	48.3	450
Cn1cc(-c2cc(S(C)(=O)=O)ccc2Oc2ccccc2)c2cc[nH]c2c1=O	5.8	50	52	1080	24	91.7	383
COc1ccc2c(c1)[C@]13CCCC[C@@H]1[C@H](C2)N(C)CC3 [DEXTROMETHORPHAN]						123	
COCCc1ccc(OCC(O)CNC(C)C)cc1 (configuration not stated) [METOPROLOL]					36		
CCS(=O)(=O)Nc1ccc(Oc2ccc(C#N)cc2)c(-c2cn(C)c(=O)c3[nH]ccc23)c1	9.4	48	17	81.7	11	41.7	< 108
CCS(=O)(=O)Nc1ccc(OCC(C)(C)C)c(-c2cn(C)c(=O)c3[nH]ccc23)c1	38	79	77	433	43	283	1030
Cc1cc(-c2ccccc2Oc2ccccc2)c[nH]c1=O	1700	2300	2400				

Compound	Ki [1] [nM]	EC50 [2] [nM]	EC50 [3] [nM]	CL free [4] [mL/min/kg]	Papp [5] [×10⁻⁶ cm/s]	CL free [6] [mL/min/kg]	CL free [7] [mL/min/kg]
CN(C)S(=O)(=O)Nc1ccc(Oc2ccccc2)c(-c2cn(C)c(=O)c3[nH]ccc23)c1	2.9	43	65	4000	19	233	2330
CCS(=O)(=O)Nc1ccc(OC2CCC(N(C)C)CC2)c(-c2cn(C)c(=O)c3[nH]ccc23)c1 (configuration not stated)	26	270	86	< 45	2.7	< 26.7	125
CCS(=O)(=O)Nc1ccc(Oc2c(F)cc(F)cc2F)c(-c2cn(C)c(=O)c3[nH]ccc23)c1	12	19	7.9	233	21	102	900
Cn1cc(-c2cc(NS(C)(=O)=O)ccc2Oc2ccccc2C(F)(F)F)c2cc[nH]c2c1=O	6.4	76	83	250	7.8	533	1350
Cn1cc(-c2cc(NS(=O)(=O)CC(F)(F)F)ccc2Oc2ccccc2)c2cc[nH]c2c1=O	4.4	22	31	1270	16	46.7	650
Cn1cc(-c2cc(NS(C)(=O)=O)cnc2Oc2ccccc2)c2cc[nH]c2c1=O	4.1	88	46	600	6	63.3	< 93.3
Cc1sc2c(c1C)C(c1ccc(Cl)cc1)=N[C@@H](CC(=O)OC(C)(C)C)c1nnc(C)n1-2			254				
CCS(=O)(=O)Nc1ccc(Oc2ccc(C(F)(F)F)cc2)c(-c2cn(C)c(=O)c3[nH]ccc23)c1	9	65	30	583	11	128	2830
Cn1cc(-c2cc(NS(C)(=O)=O)ccc2OCc2ccccc2)c2cc[nH]c2c1=O	68	120	110	567	24	122	900
CCS(=O)(=O)Nc1ccc(OC2CCN(C)CC2)c(-c2cn(C)c(=O)c3[nH]ccc23)c1	430	880	210	80	0.55	< 28.3	< 85
Cn1cc(-c2cc(NS(C)(=O)=O)ccc2Oc2cccnc2)c2cc[nH]c2c1=O	6.3	67	34	350	3	86.7	533
Cn1cc(-c2ccccc2Oc2ccccc2)cc(N)c1=O	3000	8500	> 5000				
Cn1cc(-c2cc(NS(C)(=O)=O)ccc2OC2CCC(F)(F)CC2)c2cc[nH]c2c1=O	19	20	19	200	12	< 38.3	717
Cn1cc(-c2cc(S(N)(=O)=O)ccc2Oc2ccccc2)c2cc[nH]c2c1=O	3.6	39	56	1320	22	< 43.3	517
CCS(=O)(=O)Nc1ccc(Oc2cncnc2)c(-c2cn(C)c(=O)c3[nH]ccc23)c1	32	170	130	48.3	1	< 33.3	233
